This is one part of a sample in which hits are shown more often than they occur.
DYRK1A inh – inhibitors of rat Dyrk1A kinase; AID 504441; Q63470; hit rate 0.43% among 310,000; ADP-Glo luminescence, NFATc1 peptide; inhibition, % at 12.5 µM; in the data active = inhibition above about 50%
GSK3beta inhib – inhibitors of human GSK3beta kinase | AID 2097 | P49841 | activity score (negative = inhibition), % at 10 µM | hit rate 0.038% among 300,000 | GST-GSK3beta kinase, ADP-Glo luminescence, 60 min; hits give low values;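 active = more than half of replicate wells score below -50%, meaning over 50% inhibition versus plate controls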
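test system = GST-tagged human GSK3beta kinase, cell-free | reagent = 25 µM ATP with peptide substrate | dosing = one dose of 10 µM per compound | schedule = 60 min reaction, RT | detection = luminescent ADP-Glo measurement of ADP formed | control set = DMSO neutral wells and GW8510 at 20 µM as positive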
STK33 kinase inh – human STK33 kinase inhibition; purified STK33, MBP phosphorylation, ADP-Glo luminescence; inhibition, % at 10 µM; hit rate 0.073% among 320,000; Q9BYT3;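 active = inhibition at or above 25%, using the most active replicate where run in duplicate; inactive = inhibition below 25%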
GSK3A inh – human GSK-3 alpha kinase inhibition; P49840; ADP-Glo luminescence, 60 min; inhibition, % at 10 µM; hit rate 0.1% among 320,000; AID 2650;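 active = more than half of replicates show inhibition above 20%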;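 also: GST-tagged GSK-3 alpha with peptide substrate and 25 µM ATP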
Target sequence (P49840 whole entry, looked up): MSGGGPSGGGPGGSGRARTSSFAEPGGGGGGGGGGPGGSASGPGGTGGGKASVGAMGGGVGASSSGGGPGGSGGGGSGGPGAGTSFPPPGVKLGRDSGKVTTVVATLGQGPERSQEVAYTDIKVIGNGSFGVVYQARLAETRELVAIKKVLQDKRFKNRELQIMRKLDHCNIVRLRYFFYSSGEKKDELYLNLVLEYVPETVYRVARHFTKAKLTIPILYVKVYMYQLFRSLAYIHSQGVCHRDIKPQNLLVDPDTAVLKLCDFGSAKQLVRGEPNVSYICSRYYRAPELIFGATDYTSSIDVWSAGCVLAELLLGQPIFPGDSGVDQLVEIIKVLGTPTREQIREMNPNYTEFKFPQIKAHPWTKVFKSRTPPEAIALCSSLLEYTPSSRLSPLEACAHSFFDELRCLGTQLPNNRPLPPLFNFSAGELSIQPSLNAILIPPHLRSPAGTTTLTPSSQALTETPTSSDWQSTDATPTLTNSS
Dyrk1A artifact – interferes with ADP-Glo luciferase readout without Dyrk1A; shares compounds with DYRK1A inh; ADP-Glo luciferase artifact assay, no Dyrk1A, luminescence; AC50, µM (series often up to 12 µM); 1,300 tested, under 10 active; AID 588348;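 active = fitted half-maximal dose AC50 no more than ten times the top valid tested dose, with luminescence dropping as dose rises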
Hits are given with their value; - = inactive; . = no result given.

SMILES	DYRK1A inh	GSK3beta inhib	STK33 kinase inh	GSK3A inh	Dyrk1A artifact
COc1ccc(/C=C(/C(=O)c2cccs2)N2C=CC=CC2=C(C#N)C#N)cc1	64	-	.	.	-
CCC1(c2ccc(Cl)cc2)NC(=O)N(Cc2ccc(C(=O)OC)cc2)C1=O (stereo unspecified)	-	-	-	-	.
CCOc1ccc(N(C(=O)C2CCCO2)C2C=CS(=O)(=O)C2)cc1 (stereo unspecified)	-	-	-	-	.
NC(=O)c1ccc(NC(=O)c2ccc3c(c2)CCN3S(=O)(=O)c2ccccc2)cc1	-	-	-	-	.
CCC(Sc1ccc2nnc(-c3ccc(OC)c(OC)c3)n2n1)C(=O)O (stereo unspecified)	-	-	38	-	.
OCc1cc(C(O)CNCCCCCCOCCCCc2ccccc2)ccc1O (stereo unspecified)	53	-	-	-	-
COC1(OC)N=C(N)C2(C#N)C(c3ccc(F)cc3)C12C#N (stereo unspecified)	-	-	-	-	.
NS(=O)(=O)c1ccc(NC(=O)CSc2nnc(-c3ccc(O)cc3)o2)cc1	-	-	-	53	.
CCO/C(=C/c1sc2ccc(OC)cc2[n+]1CCCS(=O)(=O)[O-])CC	57	-	-	-	-
COc1ccc2nc(-n3c(O)c(C4=c5ccccc5=NC4=O)[nH]c3=S)sc2c1	63	-	-	-	-
O=C(Nc1ccc(Br)cn1)c1ccc(COc2c(F)c(F)cc(F)c2F)o1	.	.	-	-	.
CC1(C)C2(C#N)C(=O)NC(=O)C12C#N (stereo unspecified)	-	.	.	.	.
COc1ccc2nc(NC(=O)CSc3nccc(C)n3)sc2c1	-	-	-	-	.
Cc1ccsc1/C=N/Nc1ncnc2nc[nH]c12	54	-	-	-	-
Oc1ccc(-c2nc(-c3ccc(O)c(O)c3)cs2)cc1	72	-	-	-	-
O=C1CC(c2ccc(S(=O)(=O)NCc3ccncc3)cc2)CN1 (stereo unspecified)	-	-	-	-	.
O=C(c1ccccc1)c1ccc2ccccc2c1	-	.	.	.	.
COc1cc(/C=N/n2c(-c3n[nH]c4c3CCC4)n[nH]c2=S)ccc1O	-	-	40	-	.
O=C(COC(=O)Cc1c(Cl)cccc1Cl)Nc1ccc(OC(F)(F)F)cc1	-	-	-	-	.
NS(=O)(=O)c1ccc(CNC(=S)NC2CC2)cc1	-	-	-	-	.
CCOC(=O)C1=C(C)Nc2ncnn2C1c1c[nH]c2ccccc12 (stereo unspecified)	-	-74	-	71	.
Cc1ccc(OCC(=O)NNC(=O)c2ccco2)c(C)c1	-	-	-	-	.
Cc1cccc(OC(C)C(=O)Nc2cc(Cl)ccc2-n2cncn2)c1 (stereo unspecified)	.	.	-	-	.
COc1cccc(Nc2nc(NCCO)c3ccccc3n2)c1	52	-	-	.	-
Cc1cccc(NC(=S)N2CCC(NC(=O)c3ccco3)CC2)c1	-	-	-	-	.
SMILES	DYRK1A inh	GSK3beta inhib	STK33 kinase inh	GSK3A inh	Dyrk1A artifact
COc1ccc(C(=O)NC(=S)Nc2ccccc2F)cc1	-	-	-	-	.
COc1ccc(NC(=O)/C(C#N)=C\c2ccc(-c3cccc(C(=O)O)c3C)o2)cc1	78	-	-	-	-
CC(C)C(NC(=O)c1c(F)cccc1F)C(=O)N1CCN(c2ncccn2)CC1 (stereo unspecified)	-	.	-	-	.
CCOc1ccc(CNC(=O)CCC(=O)N2Cc3cccc(OC)c3Oc3ncccc32)cc1	-	-	-	.	.
Cc1nc(N)sc1-c1csc(Nc2ccccc2)n1	52	-	-	-	-
Cc1[nH][nH]c(=O)c1N=Nc1ccccc1Cl	55	-	-	-	-
COCCCNc1c2c3c(cccc3[nH]c1=O)C(=O)c1ccccc1-2	65	.	-	-	-
CC(C)CNc1nc(N)c([N+](=O)[O-])c(NCC2CCCO2)n1 (stereo unspecified)	-	-	-	59	.
CC(=O)Nc1ccc(S(=O)(=O)Nc2cccc(-n3c(C)nc4ccccc4c3=O)c2)cc1	-	-	-	-	.
O=C(Nc1ccccc1C(=O)N1CCOCC1)c1cccnc1	-	-	-	-	.
CCc1ccc(C(=O)Nc2cccc(-c3nn[nH]n3)c2)s1	83	-	-	-	-
O=C1C=CC(O)(c2cc(=O)c3c(O)cc(O)cc3o2)C=C1	51	-	38	-	-
COc1cccc(/C=N/n2c(COc3ccccc3)n[nH]c2=S)c1O	57	-	-	-	-
COc1ccc(C(=O)c2sc(Nc3ccccc3F)nc2N)cc1	61	-	-	56	-
CSc1nc(NCc2ccco2)c2c3c(sc2n1)CN(C)CC3	.	-	-	-	.
Oc1ccc(-c2nc3ncccn3c2Nc2ccc3c(c2)OCO3)cc1	60	-	-	53	-
Clc1cccc(Cc2nn[nH]n2)c1	59	-	-	-	-
Cc1[nH][nH]c(=O)c1N=Nc1ccc(Br)c(Cl)c1	-	-	-	-	.

Source: PubChem (Broad Institute)
